Data set [1] concerns Rattus norvegicus. As to the kind of experiment: Antiinflammatory activity against carrageenan-induced paw edema in po dosed Wistar rat at dose equivalent to 2.5 mg/kg ketorolac after 2 hrs. It counts as functional. The procedure, abridged:
(§1)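 Wistar albino rats, 100–200 g, seven groups of three including control and standard. Initial right hind paw volume measured by plethysmometer before dosing. Oral dose in 1% CMC suspension, prodrugs equivalent to 2.5 mg/kg ketorolac. Anti-inflammatory activity reported as percentage at 2 and 6 h after administration.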
For orientation: The carrageenan paw model is a standard test of acute inflammation.

Data set [2] is described as follows: Solubility in water. It counts as physicochemical. Conditions: buffer.
Data set [3] can be described thus: Metabolic stability in stimulated intestinal fluid assessed as half life at 10 mg by HPLC. In kind it is ADME. Conditions: simulated intestinal fluid. The essentials: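 10 mg in 2 mL acetonitrile added to 88 mL SIF (pH 7.4). Aliquots chilled in freezing mixture to arrest hydrolysis, vortexed 5 min and centrifuged 5 min. Supernatant analysed on C18 reversed-phase HPLC (acetonitrile:water 50:50), UV at 247 nm.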

The subject of data set [4] is Rattus norvegicus. The data set can be described thus: Analgesic activity in po dosed Wistar rat […] assessed as reaction time for tail withdrawal at dose equivalent to 1.2 mg/kg of ketorolac after 30 mins by tail flick method. It counts as functional. The procedure, abridged: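 Wistar rats, 100–200 g, groups of three. Tail-flick test on a […] analgesiometer with a thermal stimulus. Current set so that more than 90% of rats flick within 5–9 s, and slow responders rejected. Dose equivalent to 1.2 mg/kg given orally in 1% sodium carboxymethylcellulose suspension. %Analgesia = [1 − […]]×100, from reaction times before (T₁) and after (T₂) dosing.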
Background: Hot-plate and tail-flick tests time the reaction to a heat stimulus.

For data set [5], the system named is Rattus norvegicus. The data set can be described thus: Antiinflammatory activity against carrageenan-induced paw edema in po dosed Wistar rat at dose equivalent to 2.5 mg/kg ketorolac after 6 hrs. It counts as functional. The procedure, abridged: as §1
Data set [6] in a line: Chloroform-PBS partition coefficient, log K at pH 7.4. In kind it is physicochemical.
Data set [7] can be described thus: Chloroform-acidic buffer partition coefficient, log K at pH 1.4. It counts as physicochemical.
Data set [8] in a line: Metabolic stability in human plasma assessed as half life at 10 mg by HPLC. It counts as ADME, cell-free. The procedure, abridged:
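10 mg in 2 mL acetonitrile added to 88 mL 80% human plasma (80:20 plasma:phosphate buffer pH 7.4) at 37 ± 0.5 °C. Samples taken at 10, 20, 30, 40, 50 and 60 min and chilled in freezing mixture to stop hydrolysis. Then vortexed 5 min, centrifuged, and supernatant run on C18 reversed-phase HPLC (acetonitrile:water 50:50), UV at 247 nm.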

The nature of data set [9]: Solubility in 1.0N HCl. It counts as physicochemical. To be noted: buffer.
Data set [10] can be described thus: Protein binding in plasma in pH 7.4 at 20 ug/ml by spectrophotometry. It counts as ADME, cell-free. Conditions: read-out: PB (converted). The procedure, abridged: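 Prodrug solution in PBS pH 7.4. Membrane washed with distilled water, then with pH 7.4 buffer, before use. Withdrawn samples diluted with 1 mL phosphate buffer and prodrug concentration measured spectrophotometrically.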

For data set [11], the system named is Rattus norvegicus. The data set can be described thus: Antiinflammatory activity against carrageenan-induced paw edema in Wistar rat at 2.5 mg/kg, po after 6 hrs. It counts as functional. The procedure, abridged: as §1
Data set [12] is described as follows: Solubility in 0.1 N NaOH. It counts as physicochemical.
In data set [13] the test system is Rattus norvegicus. As to the kind of experiment: Antiinflammatory activity against carrageenan-induced paw edema in Wistar rat at 2.5 mg/kg, po after 2 hrs. In kind it is functional. The essentials:
as §1

The subject of data set [14] is Rattus norvegicus. As to the kind of experiment: Gastrointestinal toxicity in Wistar rat assessed as ulcerogenic indicates at dose equivalent to 1.2 mg/kg of ketorolac orally administered for 5 days. It counts as organism-based. The arrangement: dose 1.2 mg/kg, route oral. To be noted: in vivo, po, 120 h. The procedure, abridged: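 Male Wistar rats, 130–150 g, groups of three including control and standard. Suspended in 2% w/v acacia and given orally at dose equivalent to 1.2 mg/kg ketorolac daily for 5 days. Rats fasted after the last dose, then decapitated. Stomach opened and washed, and lesions larger than 0.5 mm counted visually under a 2× binocular magnifier.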

[15] abbreviates: chloroform/acidic buffer, pH 1.4.

Take `CCOC(=O)C(NC(=O)C1CCn2c(C(=O)c3ccccc3)ccc21)C(C)CC` (racemic): the Activity in the data set on Rattus norvegicus [1] came to 33%; in the data set on Rattus norvegicus [4] it was 36%; in the data set on Rattus norvegicus [5], 49%. The solubility result in data set [2] and in [9] was “Insoluble” each time. Moreover, the values for the half-life in [3] and in [8] were 2.13 h and 0.65 h, respectively. Moreover, the K in [6] (chloroform/PBS, pH 7.4) is 23.87; in [7] (setting [15]), 656.8. In addition, in data set [10], the fraction unbound at 20 ug/ml is 0.55.

For `CCOC(=O)C(NC(=O)C1CCn2c(C(=O)c3ccccc3)ccc21)C(C)C` (racemic), the Activity in the data set with Rattus norvegicus [1] amounted to 33%; in the data set on Rattus norvegicus [4], 36%; with Rattus norvegicus [5] it was 49%. The solubility result in data set [2] and in data set [9] was “Insoluble” in each case. For the same compound, the figures for the half-life in data set [3] and in data set [8] were 2.67 h and 0.65 h, respectively. Also, the K is 20 in data set [6] (chloroform/PBS, pH 7.4) and 380.6 in [7] (setting [15]). Also, in data set [10], the fraction unbound at 20 ug/ml is 0.55.

As to `CCOC(=O)C(Cc1ccccc1)NC(=O)C1CCn2c(C(=O)c3ccccc3)ccc21` (racemic), the Activity is reported as 44% with Rattus norvegicus [1], 54% in the data set on Rattus norvegicus [4] and 49% in the data set with Rattus norvegicus [5]. The solubility result in data set [2] and in data set [9] was “Insoluble” throughout. Also, the half-life – broadly, the time in which the quantity being followed falls by half – in data set [3] was 2.13 h; in [8], 0.45 h. Further, the K in data set [6] (chloroform/PBS, pH 7.4) is 23.18; in [7] (setting [15]) it was 504.05. For the same compound, in data set [10], the fraction unbound at 20 ug/ml is 0.55.

Consider `CCOC(=O)C(Cc1c[nH]c2ccccc12)NC(=O)C1CCn2c(C(=O)c3ccccc3)ccc21` (racemic), for which the Activity was determined as 27% with Rattus norvegicus [1], 26% in the data set on Rattus norvegicus [4] and 43% in the data set with Rattus norvegicus [5]. Also, the solubility entry in data set [2] and in data set [9] was “Insoluble” throughout. The half-life in data set [3] is 2.98 h; in data set [8], 0.825 h. For the same compound, the K in data set [6] was determined as 21.42; in data set [7] it was 429.9. For the same compound, the fraction unbound at 20 ug/ml in data set [10] is 0.55.

For the compound `CCOC(=O)CC(NC(=O)C1CCn2c(C(=O)c3ccccc3)ccc21)C(=O)OCC` (racemic), the results for the Activity with Rattus norvegicus [1], in the data set on Rattus norvegicus [4] and in the data set on Rattus norvegicus [5] were 44%, 54% and 57.72%, respectively. Besides, the solubility entry in data set [2] and in data set [9] was “Insoluble” in each case. In addition, the half-life is 2.13 h in data set [3] and 0.45 h in data set [8]. For the same compound, the K in [6] (chloroform/PBS, pH 7.4) came to 18.26; in data set [7] (setting [15]), 330.12. Further, the fraction unbound at 20 ug/ml in data set [10] was 0.55.

Turning to `CCOC(=O)CNC(=O)C1CCn2c(C(=O)c3ccccc3)ccc21` (racemic), the Activity in the data set on Rattus norvegicus [1] is reported as 33%; in the data set on Rattus norvegicus [4] it was 36%; with Rattus norvegicus [5], 49%. Further, the solubility entry in [2] and in data set [9] was “Insoluble” in each case. The half-life is 2.13 h in data set [3] and 0.65 h in data set [8]. For the same compound, the K was 13.81 in [6] (chloroform/PBS, pH 7.4) and 215.9 in data set [7] (setting [15]). Also, the fraction unbound at 20 ug/ml in [10] was 0.55.

For the compound `CCOC(=O)C(C)NC(=O)C1CCn2c(C(=O)c3ccccc3)ccc21` (racemic), the Activity was found to be 27% in the data set on Rattus norvegicus [1], 26% in the data set on Rattus norvegicus [4] and 43% in the data set with Rattus norvegicus [5]. Besides, the solubility entry in data set [2] and in [9] was “Insoluble” each time. The half-life in [3] is 2.67 h; in data set [8], 0.987 h. In addition, the K in [6] (chloroform/PBS, pH 7.4) stood at 15.61; in [7] (setting [15]) it was 256.73. In addition, in data set [10], the fraction unbound at 20 ug/ml is 0.811.

Turning to `CCOC(=O)CCNC(=O)C1CCn2c(C(=O)c3ccccc3)ccc21` (racemic), the Activity was found to be 33% in the data set with Rattus norvegicus [1] and 49% with Rattus norvegicus [5]. The solubility result in data set [2] and in data set [9] was “Insoluble” in each case. The half-life in [3] was 2.67 h; in data set [8], 0.882 h. The K in [6] (chloroform/PBS, pH 7.4) is 15.33; in [7] (setting [15]) it was 250.25. The fraction unbound at 20 ug/ml in [10] is 0.621.

Consider `CCOC(=O)CCC(NC(=O)C1CCn2c(C(=O)c3ccccc3)ccc21)C(=O)OCC` (racemic), for which the Activity in the data set with Rattus norvegicus [1] was determined as 44%; with Rattus norvegicus [4], 54%; in the data set with Rattus norvegicus [5] it was 49%. The solubility entry in [2] and in [9] was “Insoluble” in each case. Moreover, the half-life in data set [3] was 2.13 h; in [8], 0.45 h. For the same compound, the K in data set [6] (chloroform/PBS, pH 7.4) was determined as 18.08; in [7] (setting [15]), 319.5. For the same compound, in [10], the fraction unbound at 20 ug/ml is 0.55.

Turning to `O=C(c1ccccc1)c1ccc2n1CCC2C(=O)O` (stereo unspecified) [KETOROLAC], the K amounted to 6.022 in data set [6] (chloroform/PBS, pH 7.4) and 75.62 in data set [7] (setting [15]). The Activity is given as 54.21% in the data set on Rattus norvegicus [11] and 64.24% with Rattus norvegicus [13]. The values for the solubility result in data set [12] and in [9] were “Soluble” and “Insoluble”, respectively. Further, the UI with Rattus norvegicus [14] is 23.2.

For the compound `CCOC(=O)C(CC(C)C)NC(=O)C1CCn2c(C(=O)c3ccccc3)ccc21` (racemic), the Activity is recorded as 27% in the data set on Rattus norvegicus [1], 26% in the data set with Rattus norvegicus [4] and 43% with Rattus norvegicus [5]. Moreover, the solubility entry in data set [2] and in [9] was “Insoluble” in each case. In addition, the values for the half-life in data set [3] and in data set [8] were 2.67 h and 1.02 h, respectively. The K in [6] (chloroform/PBS, pH 7.4) was determined as 23.09; in [7] (setting [15]), 640. Moreover, in data set [10], the fraction unbound at 20 ug/ml was 0.55.

The record behind these values is ChEMBL document CHEMBL1154430, “Synthesis, characterization and pharmacological evaluation of amide prodrugs of ketorolac” (Eur J Med Chem, 2008).
